Measured values from ChEMBL document CHEMBL4689842, “EUbOPEN Chemogenomics Library wave 1” (2021).
Several values for one entry are separate records, joined by “and”; a condition that tells them apart may be missing. Equal values may be shown once.

Tested on: Fibroblast
Assay: Multiplex assay against human fibroblast
Format: toxicity, cell-based
Method in brief: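 Cells were classed with CellPathfinder machine-learning gating, first as Hoechst high-intensity objects or normal cells, then (normal cells) as healthy, pyknosed or fragmented nuclei, and finally (pyknosed cells) as mitotic or apoptotic. Staining of live cells at seeding used Hoechst33342, BioTracker Green Microtubule Cytoskeleton Dye, MitoTracker Red and Annexin V Alexa Fluor 680, with imaging on a CQ1 microscope at 37°C and 5% CO2 after compound addition. Tubulin, mitochondrial-mass and membrane-permeability phenotypes are per cents of healthy-nucleus cells.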

[1] = 12 h, 1 µM, compound concentration 1 uM, replicate 1
[2] = 12 h, 1 µM, compound concentration 1 uM, replicate 2
[3] = 12 h, 10 µM, compound concentration 10 uM, replicate 1
[4] = 12 h, 10 µM, compound concentration 10 uM, replicate 2
[5] = 24 h, 1 µM, compound concentration 1 uM, replicate 1
[6] = 24 h, 1 µM, compound concentration 1 uM, replicate 2
[7] = 24 h, 10 µM, compound concentration 10 uM, replicate 1
[8] = 24 h, 10 µM, compound concentration 10 uM, replicate 2

SMILES: CC[C@@]1(O)C(=O)OCc2c1cc1n(c2=O)Cc2cc3ccccc3nc2-1 [CAMPTOTHECIN]
- Population Apoptotic (%) [1]: 68% and 80%
- Population Fragmented Nuclei (%) [1]: 42% and 41% and 43%
- Population Healthy Nuclei (%) [1]: 49% and 43% and 37%
- Population Membrane Permeable-Phenotype (%) [1]: 10% and 7% and 5%
- Population Mitochondria Different-Phenotype (%) [1]: 3% and 9% and 7%
- Population Mitotic Cells (%) [1]: 31% and 20% and 19%
- Population Normal (%) [1]: 84% and 52% and 47%
- Population Pyknosed Nuclei (%) [1]: 8% and 15% and 19%
- Total Cell Count [1]: 256 and 440 and 382
- Population Fragmented Nuclei (%) [2]: 64% and 80%
- Population Healthy Nuclei (%) [2]: 32% and 19% and 34%
- Population Hoechst High Intensity Objects (%) [2]: 37% and 59% and 67%
- Population Membrane Permeable-Phenotype (%) [2]: 15% and 16% and 6%
- Population Mitochondria Different-Phenotype (%) [2]: 10% and 12% and 30%
- Population Normal (%) [2]: 62% and 40% and 32%
- Population Pyknosed Nuclei (%) [2]: 3% and 0% and 1%
- Population Tubulin-Different-Phenotype (%) [2]: 21% and 28% and 24%
- Population Apoptotic (%) [3]: 87%
- Population Fragmented Nuclei (%) [3]: 34%
- Population Healthy Nuclei (%) [3]: 43%
- Population Hoechst High Intensity Objects (%) [3]: 27%
- Population Membrane Permeable-Phenotype (%) [3]: 3%
- Population Mitochondria Different-Phenotype (%) [3]: 11%
- Population Mitotic Cells (%) [3]: 12%
- Population Normal (%) [3]: 72%
- Population Pyknosed Nuclei (%) [3]: 21%
- Population Tubulin-Different-Phenotype (%) [3]: 9%
- Total Cell Count [3]: 198
- Population Apoptotic (%) [4]: 50%
- Population Fragmented Nuclei (%) [4]: 65%
- Population Healthy Nuclei (%) [4]: 30%
- Population Hoechst High Intensity Objects (%) [4]: 41%
- Population Membrane Permeable-Phenotype (%) [4]: 7%
- Population Mitochondria Different-Phenotype (%) [4]: 7%
- Population Mitotic Cells (%) [4]: 50%
- Population Normal (%) [4]: 58%
- Population Pyknosed Nuclei (%) [4]: 4%
- Population Tubulin-Different-Phenotype (%) [4]: 7%
- Total Cell Count [4]: 74
- Population Apoptotic (%) [5]: 78% and 72% and 90%
- Population Fragmented Nuclei (%) [5]: 39% and 40% and 34%
- Population Healthy Nuclei (%) [5]: 48% and 43% and 55%
- Population Membrane Permeable-Phenotype (%) [5]: 10% and 4% and 6%
- Population Mitochondria Different-Phenotype (%) [5]: 7% and 15% and 8%
- Population Mitotic Cells (%) [5]: 21% and 27% and 9%
- Population Normal (%) [5]: 54% and 49% and 89%
- Population Pyknosed Nuclei (%) [5]: 12% and 16% and 10%
- Population Tubulin-Different-Phenotype (%) [5]: 16% and 11% and 12%
- Total Cell Count [5]: 414 and 405 and 222
- Population Fragmented Nuclei (%) [6]: 57% and 80% and 66%
- Population Healthy Nuclei (%) [6]: 40% and 18% and 32%
- Population Hoechst High Intensity Objects (%) [6]: 44% and 56% and 68%
- Population Membrane Permeable-Phenotype (%) [6]: 15% and 16% and 0%
- Population Mitochondria Different-Phenotype (%) [6]: 25% and 16% and 28%
- Population Normal (%) [6]: 55% and 43% and 31%
- Population Pyknosed Nuclei (%) [6]: 2% and 1%
- Population Tubulin-Different-Phenotype (%) [6]: 20% and 29% and 36%
- Population Apoptotic (%) [7]: 85%
- Population Fragmented Nuclei (%) [7]: 34%
- Population Healthy Nuclei (%) [7]: 45%
- Population Hoechst High Intensity Objects (%) [7]: 28%
- Population Membrane Permeable-Phenotype (%) [7]: 6%
- Population Mitochondria Different-Phenotype (%) [7]: 9%
- Population Mitotic Cells (%) [7]: 14%
- Population Normal (%) [7]: 71%
- Population Pyknosed Nuclei (%) [7]: 19%
- Population Tubulin-Different-Phenotype (%) [7]: 7%
- Total Cell Count [7]: 201
- Population Apoptotic (%) [8]: 100%
- Population Fragmented Nuclei (%) [8]: 65%
- Population Healthy Nuclei (%) [8]: 31%
- Population Hoechst High Intensity Objects (%) [8]: 42%
- Population Membrane Permeable-Phenotype (%) [8]: 0%
- Population Mitochondria Different-Phenotype (%) [8]: 0%
- Population Mitotic Cells (%) [8]: 0%
- Population Normal (%) [8]: 57%
- Population Pyknosed Nuclei (%) [8]: 2%
- Total Cell Count [8]: 77
